One may read the AC50 as the midpoint of the concentration-response curve, whichever way the signal moves.

SMILES strings stand for the structures. Inconclusive results are not listed. Calls of active or inactive are those of the source.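 Rule for the calls: active = fitted half-maximal caspase rise reached at or below ten times the top valid dose; inconclusive = flat fit between 30 and 70 percent, or poor fit; inactive = the rest.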

24 compounds from PubChem BioAssay AID488898 (Broad Institute, 2010) can be followed below.

System in the first experiment: not listed separately
The experiment in a line: apoptosis induction, Bax/Bak-deficient fibroblasts – cell-based, mouse embryonic fibroblasts, dry powder, counter-screen for Bcl2-A1 inhibitor project, dose response (AID 488898). The note with it: Bax/Bak-/- MEF caspase activation, CaspaseGlo luminescence, 3 h; at 135 µM (top of the series). A digest of the protocol: (§1)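 Medium: RPMI-1640 plus 10% FBS; Test system: Bax/Bak double-knockout mouse embryonic fibroblasts, counterscreen cell line; Times: 3 h at 37 °C treatment, 1 h room-temperature read; Technique: Caspase-Glo luminescent readout.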
For orientation: A counterscreen serves to expose hits that act by an unwanted route or on another target.
In the case of `CC(=O)N[C@H]1[C@H](O[C@H]2CC[C@@]3(C)C(CC[C@]4(C)C3CC=C3[C@@H]5CC(C)(C)CC[C@]5(C(=O)OC5OCC(O)C(O)C5O)C(O)C[C@]34C)C2(C)C)O[C@H](COC2OCC(O)C(OC3OCC(O)C(O)C3O)C2O)[C@@H](O[C@@H]2O[C@@H](C)[C@H](O)[C@@H](O)[C@H]2O[C@@H]2O[C@@H](C)[C@H](O)[C@@H](O)[C@H]2O)[C@@H]1O` (some centres undefined), the caspase activation was -0.158% (inactive).

Staying with this experiment, now noted: Bax/Bak-/- MEF caspase activation, CaspaseGlo luminescence, 3 h; at 150 µM (top of the series).
In the case of `Cn1c(=NC(=O)CCl)sc2ccccc21`, the caspase activation was 0.685% (inactive).
As for `C=C1[C@@H](C)[C@H]2[C@H](Cc3ccccc3)NC(=O)[C@]23[C@H](OC(C)=O)/C=C/[C@](C)(O)C(=O)[C@@H](C)C/C=C/[C@H]3[C@@H]1O`, the caspase activation is 0.127% (inactive).
Take `O=C(Oc1cccc(/C=N/Nc2nc(Nc3ccccc3)nc(N3CCOCC3)n2)c1)c1ccco1`: the caspase activation was 0.146% (inactive).
`CCc1cc2c(=O)c(-c3cnn(-c4ccccc4)c3)c(C)oc2cc1OCC(=O)Nc1cccc(C)c1`: the caspase activation is 0.45% (inactive).
Still for that read-out and setting: the figure for `CCOC(=O)CSC1=N/C(=C/c2ccc(-n3cncn3)cc2)C(=O)N1C(C)=O` is -0.0192% (inactive); for `CC(C)(C)n1nc(-c2ccc(Cl)cc2)c2c(N)ncnc21` it is 2.79% (inactive); for `Cc1ccc(CS(=O)(=O)c2ncc(Cl)c(C(=O)Nc3nnc(C(C)C)s3)n2)cc1` it is -0.479% (inactive).
For `Cc1ccc(Sc2c([N+](=O)[O-])c(=O)n(C)c3ccccc23)cc1`, the caspase activation is 1% (inactive).
`Cc1c(CCOC(=O)c2ccc(N3CCOCC3)c([N+](=O)[O-])c2)sc[n+]1CC#N`: the caspase activation is 0.688% (inactive).
As for `C/C1=C/C(=O)O[C@@H]2C[C@@H](CC[C@H](C)/C=C\CC1)O[C@@](O)(C1CSC(=O)N1)C2` (some centres undefined), the caspase activation was 1.16% (inactive).
Regarding `Cc1cccc(CS(=O)(=O)c2ncc(Cl)c(C(=O)Nc3nnc(C(C)C)s3)n2)c1`, the caspase activation is -0.163% (inactive).
For the compound `COc1cccc(C(=O)C(C#N)=C(SC)SC)c1`, the caspase activation was 0.208% (inactive).
`Nc1nc(F)nc2c1ncn2[C@@H]1O[C@H](CO)[C@@H](O)[C@H]1O`: the caspase activation was -0.0553% (inactive).
Still for that read-out and setting: the same measure for `CC(=O)OC(C)(C)/C=C/C(=O)[C@](C)(O)C1[C@H](O)C[C@@]2(C)C3CC=C4C(C[C@H](O)C(=O)C4(C)C)[C@]3(C)C(=O)C[C@]12C` (some centres undefined): 0.556% (inactive).
Same read-out and setting: the same measure for `C=C1[C@@H](C)[C@H]2[C@H](Cc3ccccc3)NC(=O)[C@]23OC(=O)/C=C\[C@H](O)CCC[C@@H](C)C/C=C/[C@H]3[C@@H]1O`: 0.116% (inactive).
On the same count and under the same terms, the same measure for `CCc1nnc(NC(=O)c2nc(S(=O)(=O)Cc3ccccc3)ncc2Cl)s1`: -0.106% (inactive); for `COc1cc(/C=C(/C#N)c2nc3ccccc3[nH]2)ccc1OCC(=O)Nc1ccccc1C(C)C`: 1.27% (inactive).
Regarding `CCSc1nnc(NC(=O)c2nc(S(=O)(=O)Cc3ccc(F)cc3)ncc2Cl)s1`, the caspase activation is -0.717% (inactive).
With `O=C(CCl)N=c1sccn1Cc1ccccc1Cl`, the caspase activation is 0.854% (inactive).
As to `Cc1c(C=O)c(C=O)c(C)n1Cc1ccccc1`, the caspase activation is 1.17% (inactive).

A further experiment has as its system Bax/Bak-/- MEF caspase activation, CaspaseGlo luminescence, 3 h. The experiment is described as above.
Settings: not given
In outline: as §1
Consider `Cc1cc(C(=O)CCl)c(C)n1CCc1ccc(Cl)cc1`, for which the AC50 was 13.3 µM.
Turning to `COc1ccc(N(C(=O)CCl)C(C(=O)NCCc2ccccc2)c2cccs2)cc1Cl` (centres undefined), the AC50 is 24.9 µM.
On to `Cc1cccc(NC(=O)/C(C#N)=C/c2cn(CC(=O)NCc3ccco3)c3ccccc23)c1`, for which the AC50 is 4.78 µM.
